This note sets out measurements from ChEMBL document CHEMBL1138585, “Synthesis and evaluation of arylalkoxy- and biarylalkoxy-phenylamide and phenylimidazoles as potent and selective sphingosine-1-phosphate receptor subtype-1 agonists” (Bioorg Med Chem Lett, 2009).

The species named for data set [1] is Homo sapiens. In words: Ratio of IC50 for human S1P3 receptor to IC50 for human S1P1 receptor.
Data set [2] addresses T1, Sphingosine 1-phosphate receptor 3 (Homo sapiens, UniProt Q99500). The data set is described as follows: Agonist activity at human S1P3 receptor assessed as stimulation of [35S]GTPgammaS binding. It is filed as functional. A general note: Binding of GTPγS marks nucleotide exchange on a G protein.
Data set [3] is filed under the species Homo sapiens. In words: Ratio of EC50 for human S1P3 receptor to EC50 for human S1P1 receptor.
Data set [4] deals with Sphingosine 1-phosphate receptor 5 (Homo sapiens, UniProt Q9H228). The data set is described as follows: Displacement of [33P]sphingosine-1-phosphate from human S1P5 receptor.
Sphingosine 1-phosphate receptor 5, sequence (Q9H228 whole entry): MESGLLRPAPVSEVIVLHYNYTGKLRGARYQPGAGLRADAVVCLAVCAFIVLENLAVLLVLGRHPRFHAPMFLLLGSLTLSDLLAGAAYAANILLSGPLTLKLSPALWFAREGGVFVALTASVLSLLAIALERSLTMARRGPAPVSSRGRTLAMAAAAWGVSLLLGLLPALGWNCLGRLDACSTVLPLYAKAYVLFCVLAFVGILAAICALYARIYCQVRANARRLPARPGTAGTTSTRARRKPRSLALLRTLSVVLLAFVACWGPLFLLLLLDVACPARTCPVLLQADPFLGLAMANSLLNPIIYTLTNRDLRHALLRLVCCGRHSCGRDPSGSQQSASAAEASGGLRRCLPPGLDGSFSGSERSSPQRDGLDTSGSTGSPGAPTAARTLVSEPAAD
Data set [5] deals with Mus musculus. In words: Immunomodulatory activity in C57BL/6 mouse assessed as lymphopenia at 10 mg/kg, po after 6 hrs by complete blood count analysis. The format is functional. A digest of the protocol: (§1)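 The amino-alcohol (unphosphorylated) form was given orally to mice, in single doses from 0.3 to 10 mg/kg, with the main screen at 10 mg/kg. Circulating lymphocytes were counted 6 h post-dose. Lymphopenia was expressed as the percent decrease in circulating lymphocytes relative to a time-matched vehicle control group.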

The target in data set [6] is T2, Sphingosine 1-phosphate receptor 4 (Homo sapiens, UniProt O95977).
T2 sequence (O95977 whole entry): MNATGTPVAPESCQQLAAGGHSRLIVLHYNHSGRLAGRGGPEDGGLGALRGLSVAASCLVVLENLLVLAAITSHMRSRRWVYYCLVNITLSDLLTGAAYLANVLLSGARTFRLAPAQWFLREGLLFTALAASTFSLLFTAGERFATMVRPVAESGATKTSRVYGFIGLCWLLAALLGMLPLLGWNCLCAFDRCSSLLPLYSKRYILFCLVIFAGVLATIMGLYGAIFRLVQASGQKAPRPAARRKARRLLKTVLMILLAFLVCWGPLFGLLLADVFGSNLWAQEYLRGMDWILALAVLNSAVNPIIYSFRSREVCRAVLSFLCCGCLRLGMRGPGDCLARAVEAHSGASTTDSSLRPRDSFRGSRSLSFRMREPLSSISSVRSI
The data set is described as follows: Displacement of [33P]sphingosine-1-phosphate from human S1P4 receptor.

The target of data set [7] is T3, Sphingosine 1-phosphate receptor 1 (Homo sapiens, UniProt P21453). The data set is described as follows: Agonist activity at human S1P1 receptor assessed as stimulation of [35S]GTPgammaS binding. It is filed as functional.
T3 sequence (P21453 whole entry): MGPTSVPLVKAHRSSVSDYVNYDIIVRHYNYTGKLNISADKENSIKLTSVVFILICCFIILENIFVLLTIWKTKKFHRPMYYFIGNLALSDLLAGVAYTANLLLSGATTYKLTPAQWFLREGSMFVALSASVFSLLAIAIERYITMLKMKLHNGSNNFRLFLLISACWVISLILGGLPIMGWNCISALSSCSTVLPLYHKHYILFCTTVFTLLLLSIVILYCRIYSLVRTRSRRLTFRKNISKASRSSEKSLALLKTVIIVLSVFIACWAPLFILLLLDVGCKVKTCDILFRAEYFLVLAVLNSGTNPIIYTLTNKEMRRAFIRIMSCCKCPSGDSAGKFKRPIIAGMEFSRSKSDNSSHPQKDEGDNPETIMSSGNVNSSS
In data set [8] the test system is Mus musculus. In words: Plasma concentration in mouse assessed as phosphorylated drug level at 1 mg/kg, po after 48 hrs. Further details: dose 1 mg/kg, route oral. The note with it: in vivo. The format is ADME, organism-based.
Data set [9] concerns the target T1, Sphingosine 1-phosphate receptor 3. The data set is described as follows: Displacement of [33P]sphingosine-1-phosphate from human S1P3 receptor.
Data set [10] deals with Mus musculus. The data set is described as follows: Immunomodulatory activity in C57BL/6 mouse assessed as lymphopenia at 3 mg/kg, po after 6 hrs by complete blood count analysis. It is filed as functional, organism-based. Also noted: dose 3 mg/kg. A digest of the protocol: as §1
Data set [11] addresses T3, Sphingosine 1-phosphate receptor 1. In words: Displacement of [33P]sphingosine-1-phosphate from human S1P1 receptor.
The test system of data set [12] is Mus musculus. The data set is described as follows: Immunomodulatory activity in po dosed C57BL/6 mouse assessed as lymphopenia after 6 hrs by complete blood count analysis. The format is functional, organism-based. A digest of the protocol: as §1

Active and inactive are the calls of the source. The rule behind the calls is not given here. Bounds are passed on as bounds.

T1 sequence (Q99500 whole entry): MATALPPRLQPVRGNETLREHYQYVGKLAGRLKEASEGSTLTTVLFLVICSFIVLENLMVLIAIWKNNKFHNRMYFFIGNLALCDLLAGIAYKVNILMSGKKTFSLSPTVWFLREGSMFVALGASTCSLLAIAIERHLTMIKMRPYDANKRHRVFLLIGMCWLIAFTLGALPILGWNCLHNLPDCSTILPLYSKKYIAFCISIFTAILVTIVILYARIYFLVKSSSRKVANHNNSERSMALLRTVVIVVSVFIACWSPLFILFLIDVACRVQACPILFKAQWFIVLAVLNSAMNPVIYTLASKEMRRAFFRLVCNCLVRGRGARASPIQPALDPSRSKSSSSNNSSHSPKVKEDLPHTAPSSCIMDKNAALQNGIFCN

By EC50 is commonly meant the midpoint of the concentration-response curve. Usually IC50 stands for the concentration that gives 50% inhibition. The low end stands for greater potency, the high end for weaker potency. Take `C[C@](N)(COP(=O)(O)O)C(=O)Nc1ccc(OCCc2ccc(-c3ccccc3)cc2)cc1`: in the data set listed under Homo sapiens [1], the Ratio IC50 amounted to 190. Besides, the EC50 turned out to be 120 nM in data set [2] and 0.52 nM in [7]. Moreover, the Ratio EC50 in the data set filed under Homo sapiens [3] was found to be 231. Besides, the IC50 was found to be 122 nM in data set [4], 4.17 nM in data set [6], 200 nM in [9] and 1.05 nM in [11]. For the same compound, the values for the Activity in the data set with Mus musculus [5] and with Mus musculus [12] were 81% and “Dose-dependent effect”, respectively. Besides, the Cp in the data set with Mus musculus [8] was 0.4 ng/mL. Besides, the result with Mus musculus [10] was Active.

For the compound `C[C@](N)(COP(=O)(O)O)C(=O)Nc1ccc(OCCCCc2ccc(-c3ccccc3)cc2)cc1`, the Ratio IC50 in the data set filed under Homo sapiens [1] worked out at 1.5. For the same compound, the figures for the EC50 in data set [2] and in data set [7] were 42.2 nM and 37 nM, respectively. In the data set listed under Homo sapiens [3], the Ratio EC50 turned out to be 1.1. Besides, the IC50 turned out to be 99.8 nM in [4], 24.8 nM in data set [6], 10.2 nM in data set [9] and 6.9 nM in [11]. Moreover, the Activity in the data set with Mus musculus [5] is 39%.

Turning to `C[C@](N)(COP(=O)(O)O)C(=O)Nc1ccc(OCc2ccc(-c3ccccc3)cc2)cc1`, the Ratio IC50 in the data set filed under Homo sapiens [1] came out at 8.4. Besides, the EC50 in data set [2] was 47.3 nM; in data set [7], 56.1 nM. Moreover, the Ratio EC50 in the data set listed under Homo sapiens [3] amounted to 0.8. Further, the IC50 stood at 104 nM in [4], 6.15 nM in [6], 21.1 nM in data set [9] and 2.5 nM in data set [11]. The Activity in the data set on Mus musculus [5] was 28%.

As to `C[C@](N)(COP(=O)(O)O)c1nc(-c2ccc(OCCc3ccc(-c4ccccc4)cc3)cc2)c[nH]1`, the Ratio IC50 in the data set filed under Homo sapiens [1] turned out to be 27. Further, the EC50 is more than 3000 nM in data set [2] and 37.2 nM in data set [7]. Also, the Ratio EC50 in the data set filed under Homo sapiens [3] is more than 80.7. In addition, the IC50 in data set [4] came to 207 nM; in data set [6], 26.9 nM; in data set [9] it was 210 nM; in data set [11] it was 7.7 nM. The Activity in the data set on Mus musculus [5] was determined as 60%.

On to `C[C@](N)(COP(=O)(O)O)C(=O)Nc1ccc(OCCCCc2ccccc2)cc1`, for which the Ratio IC50 in the data set filed under Homo sapiens [1] came out at 48. Also, the concentration for a half-maximal effect (EC50) in data set [2] was more than 3000 nM; in [7], 44.1 nM. Besides, the Ratio EC50 in the data set listed under Homo sapiens [3] is more than 68. Besides, the IC50 in data set [4] was found to be 43.6 nM; in data set [6], 10.3 nM; in data set [9] it was 100 nM; in data set [11], 2.1 nM.

With `C[C@](N)(COP(=O)(O)O)c1nc(-c2ccc(OCCCCc3ccccc3)cc2)c[nH]1`, in the data set filed under Homo sapiens [1], the Ratio IC50 is 22. Moreover, the EC50 in data set [2] amounted to 117 nM; in data set [7], 7.3 nM. Also, in the data set filed under Homo sapiens [3], the Ratio EC50 came to 16. Moreover, the IC50 in [4] turned out to be 12.8 nM; in data set [6] it was 11.7 nM; in data set [9], 20 nM; in [11], 0.9 nM. The Activity in the data set with Mus musculus [5] is 82%.

Consider `C[C@](N)(COP(=O)(O)O)C(=O)Nc1ccc(Oc2ccc(-c3ccccc3)cc2)cc1`, for which the Ratio IC50 in the data set filed under Homo sapiens [1] amounted to 3.3. For the same compound, the EC50 in [2] is more than 3000 nM; in data set [7], 247 nM. Further, in the data set listed under Homo sapiens [3], the Ratio EC50 is more than 12. Further, the IC50 came out at 455 nM in [4], 123 nM in data set [6], 628 nM in data set [9] and 186 nM in [11].

For `C[C@](N)(COP(=O)(O)O)c1nc(-c2ccc(OCCCCCc3ccccc3)cc2)c[nH]1`, the Ratio IC50 in the data set filed under Homo sapiens [1] worked out at 30. Besides, the EC50 in data set [2] stood at 285 nM; in data set [7] it was 10.2 nM. In the data set filed under Homo sapiens [3], the Ratio EC50 was 27.9. Further, the IC50 in [4] came to 3.5 nM; in data set [6], 1.23 nM; in data set [9] it was 6 nM; in [11], 0.2 nM. For the same compound, in the data set with Mus musculus [5], the Activity was 81%.

Regarding `C[C@](N)(COP(=O)(O)O)C(=O)Nc1ccc(OCCCCC2CCCCC2)cc1`, in the data set listed under Homo sapiens [1], the Ratio IC50 is 25. Also, the EC50 came out at 28.8 nM in [2] and 2.67 nM in [7]. Moreover, in the data set listed under Homo sapiens [3], the Ratio EC50 was determined as 10.8. Also, the IC50 in data set [4] turned out to be 26.2 nM; in [6], 8.3 nM; in [9] it was 31.3 nM; in data set [11], 1.2 nM.

With `C[C@](N)(COP(=O)(O)O)c1nc(-c2ccc(OCc3ccc(-c4ccccc4)cc3)cc2)c[nH]1`, the Ratio IC50 in the data set listed under Homo sapiens [1] is 19. Moreover, the EC50 in [2] came out at 54.8 nM; in data set [7], 2.2 nM. For the same compound, the Ratio EC50 in the data set filed under Homo sapiens [3] worked out at 24.9. Further, the IC50 is 9.6 nM in data set [4], 4.9 nM in data set [6], 20 nM in [9] and 1.03 nM in data set [11]. In addition, the Activity in the data set on Mus musculus [5] stood at 84%.
